Results pooled from the literature.
Protocols differ between the studies behind these lines.
Target: cGMP-dependent protein kinase 2 (PRKG2, Homo sapiens, UniProt Q13237)
Sequence (Q13237 1-762, as in one of the studies): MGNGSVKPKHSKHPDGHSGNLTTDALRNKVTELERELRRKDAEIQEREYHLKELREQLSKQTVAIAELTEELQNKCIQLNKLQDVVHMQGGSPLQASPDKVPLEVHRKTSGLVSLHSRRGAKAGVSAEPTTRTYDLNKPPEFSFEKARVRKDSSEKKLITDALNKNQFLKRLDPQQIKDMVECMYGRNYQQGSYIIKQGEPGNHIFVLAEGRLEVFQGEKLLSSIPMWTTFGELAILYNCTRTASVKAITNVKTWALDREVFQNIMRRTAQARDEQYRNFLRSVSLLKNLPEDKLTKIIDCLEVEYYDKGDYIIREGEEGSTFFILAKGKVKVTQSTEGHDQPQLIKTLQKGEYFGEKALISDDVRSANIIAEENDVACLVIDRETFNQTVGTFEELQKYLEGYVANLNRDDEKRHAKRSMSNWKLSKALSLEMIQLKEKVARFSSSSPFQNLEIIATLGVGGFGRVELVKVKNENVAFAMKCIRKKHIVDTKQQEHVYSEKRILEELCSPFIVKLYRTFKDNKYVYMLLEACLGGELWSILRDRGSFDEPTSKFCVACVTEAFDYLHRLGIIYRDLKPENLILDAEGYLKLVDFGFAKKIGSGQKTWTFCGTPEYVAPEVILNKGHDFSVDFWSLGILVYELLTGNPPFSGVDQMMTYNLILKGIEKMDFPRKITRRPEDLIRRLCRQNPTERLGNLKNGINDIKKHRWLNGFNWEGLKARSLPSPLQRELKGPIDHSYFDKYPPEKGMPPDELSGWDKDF

SMILES | test | setting | remaining binding [%]
CN(C)c1nccc(-c2cnc3ncccn23)n1 | binding | 1 µM | 69
C[C@@H](c1ccc(-n2cnc3c(N)ncnc32)cc1)N1CCc2nn(C)c(Cc3ccccc3)c2C1=O | binding, competition with immobilised ligand | 0.1 µM | 73
COc1ccnn2ncc(-c3ccnc(N(C)C)n3)c12 | binding | 1 µM | 100
CCS(=O)(=O)c1cc2cc(C[C@@](O)(CC(C)(C)c3ccc(F)cc3C(N)=O)C(F)(F)F)[nH]c2cn1 | cell-free assay, competition with immobilised ligand | 1 µM | 86
O=C(NCC1CCOCC1)c1n[nH]cc1NC(=O)c1c(F)cccc1F | binding, competition with immobilised ligand | 1 µM | 88
N[C@@H]1CCN(c2nccc(-c3cnn4ncccc34)n2)C1 | binding | 1 µM | 100
c1cncc(-c2cccc(Nc3nccc(NC4CCCCC4)n3)c2)c1 | binding, competition with immobilised ligand | 10 µM | 74
COc1ncc2cc3ccccc3nc2c1C#N | cell-free assay, competition with immobilised ligand | 5 µM | 100
CN(CCCC(F)(F)F)c1nccc(-c2cnn3ncccc23)n1 | binding | 1 µM | 96
CCN1CCN(Cc2ccc(C(=O)Nc3ccc(C)c(Oc4ccc5c(c4)CC(=O)N5)c3)cc2C(F)(F)F)CC1 | binding, competition with immobilised ligand | 1 µM | 100
O=C(NCCCN1CCOCC1)c1ccc(Nc2nccc(-c3cc4ccccc4s3)n2)cc1 | binding, competition with immobilised ligand | 1 µM | 43
Nc1ncc2c(n1)-c1c([nH]c3ccc(C#CC4CC4)cc13)CCCC2 | binding, competition with immobilised ligand | 1 µM | 80
CCC(=N\O)/C(C)=C/c1ccc(F)cc1 | cell-free assay, competition with immobilised ligand | 1 µM | 79
C[C@@H]1CCN(c2nccc(-c3cnn4ncccc34)n2)C1 | binding | 1 µM | 81
CCC(=O)N[C@H]1CC[C@@H](C(=O)N(C)c2ccc(-c3nc4ccccc4o3)cc2)C1 | cell-free assay, competition with immobilised ligand | 1 µM | 100
COc1cnc(Nc2cccc(S(N)(=O)=O)c2)nc1N1CCN(c2ccccc2)CC1 | binding, competition with immobilised ligand | 1 µM | 92
O=C1NC(c2ccccn2)Sc2ccccc21 (stereo not shown) | cell-free assay, competition with immobilised ligand | 1 µM | 90
CC1CCCN1c1nccc(-c2cnn3ncccc23)n1 (stereo not shown) | binding | 1 µM | 97
O=C(NCCCN1CCOCC1)c1ccc(Nc2ncc(Cl)c(-c3ccc(Cl)s3)n2)cc1 | binding, competition with immobilised ligand | 1 µM | 54
NS(=O)(=O)c1cc(NC(=O)C2(c3ccccc3Cl)CC2)ccc1Oc1cccc(Cl)c1 | cell-free assay, competition with immobilised ligand | 1 µM | 100
O=C(c1ccc(Nc2nccc(-c3cc4ccccc4s3)n2)cc1)N1CCC(N2CCCC2)CC1 | binding, competition with immobilised ligand | 1 µM | 33
O=C(O)c1cc(-c2ccc(C3CCNCC3)cc2)c2ccc(-c3ccc(C(F)(F)F)cc3)cc2c1 | cell-free assay, competition with immobilised ligand | 1 µM | 79
